Source: ChEMBL document CHEMBL3272281, “Synthesis and structure-activity relationship studies of cytotoxic epoxide derivatives of 7-oxabicyclo[2.2.1]heptane” (J Med Chem, 1977)
In brackets after ≈: the same amount, converted by molar mass. Activity calls are given as the source filed them.

Assays:
[1] = tested on: Mus musculus; assay: Toxicity in BDF1 mouse allografted with mouse L1210 cells at 200 mg/kg; format: organism-based; set-up: dose 200 mg/kg; conditions: in vivo
How it was run: (§1)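 Toxicity was recorded as lethality to BDF1 mice during the in vivo L1210 lymphoid leukemia screen. Compounds were given at 12.5, 50, 200 or 400 mg/kg.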

[2] = tested on: Mus musculus; assay: Toxicity in BDF1 mouse allografted with mouse L1210 cells at 400 mg/kg; format: organism-based; set-up: dose 400 mg/kg; conditions: in vivo; how it was run: as §1
[3] = Cytotoxicity against human 9KB cells; format: functional; conditions: read-out: ED50 (the source's name)
How it was run: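 9KB cell culture assay run under the National Cancer Institute programme with compounds supplied in DMF solution. Values are ED50 in μg/ml, and ≤4 μg/ml is taken as the significance criterion.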

[4] = tested on: L1210; assay: Antitumor activity against mouse L1210 cells allografted in BDF1 mouse; format: functional
[5] = tested on: Mus musculus; assay: Toxicity in BDF1 mouse allografted with mouse L1210 cells at 50 mg/kg; format: organism-based; set-up: dose 50 mg/kg; conditions: in vivo; how it was run: as §1
[6] = tested on: Mus musculus; assay: Toxicity in BDF1 mouse allografted with mouse L1210 cells at 12.5 mg/kg; format: organism-based; set-up: dose 12.5 mg/kg; conditions: in vivo; how it was run: as §1

SMILES: COC(=O)C1=C(C(=O)OC)C2CCC1C2
- Activity [1]: Non-toxic
- Activity [2]: Non-toxic
- EC50 [3]: 100 µg/mL (≈ 476 µM)
- Activity [4]: inactive

SMILES: C1OCC2OC12 (stereo not given)
- Activity [1]: Non-toxic
- Activity [2]: Non-toxic
- EC50 [3]: 100 µg/mL (≈ 1160 µM)
- Activity [4]: inactive

SMILES: COC(=O)[C@@H]1[C@H](C(=O)OC)[C@@H]2C=C[C@@H]1O2
- Activity [1]: Non-toxic
- Activity [2]: Non-toxic
- EC50 [3]: 100 µg/mL (≈ 471 µM)
- Activity [4]: inactive

SMILES: COC(=O)C1=C(C(=O)OC)[C@H]2O[C@H]1[C@@H]1O[C@@H]12
- Activity [1]: Toxic
- Activity [2]: Toxic
- Activity [5]: Toxic
- EC50 [3]: 1.5 µg/mL (≈ 6.63 µM)
- Activity [4]: inactive
- Activity [6]: Non-toxic

SMILES: C1CC2CC1C1OC21 (stereo not given)
- Activity [1]: Non-toxic
- Activity [2]: Non-toxic
- EC50 [3]: 100 µg/mL (≈ 908 µM)
- Activity [4]: inactive

SMILES: COC(=O)C1=C(C(=O)OC)[C@@]2(C)O[C@H]1[C@@H]1O[C@@H]12
- Activity [1]: Toxic
- Activity [2]: Toxic
- Activity [5]: Toxic
- EC50 [3]: 3 µg/mL (≈ 12.5 µM)
- Activity [4]: inactive
- Activity [6]: Non-toxic

SMILES: COC(=O)C1CC=CC(C)C1C(=O)OC (stereo not given)
- Activity [1]: Non-toxic
- Activity [2]: Non-toxic
- EC50 [3]: 48 µg/mL (≈ 226 µM)
- Activity [4]: inactive

SMILES: COC(=O)[C@@H]1[C@H](C(=O)OC)[C@@H]2C=C[C@@H]1C2
- Activity [1]: Non-toxic
- Activity [2]: Non-toxic
- EC50 [3]: 100 µg/mL (≈ 476 µM)
- Activity [4]: inactive

SMILES: C1=CCC2OC2C1 (stereo not given)
- Activity [1]: Non-toxic
- Activity [2]: Toxic
- EC50 [3]: 130 µg/mL (≈ 1350 µM)
- Activity [4]: inactive

SMILES: COC(=O)C1CC2OC2C(C)C1C(=O)OC (stereo not given)
- Activity [1]: Non-toxic
- Activity [2]: Non-toxic
- EC50 [3]: 100 µg/mL (≈ 438 µM)
- Activity [4]: inactive

SMILES: COC(=O)[C@@H]1[C@H]2C[C@@H]([C@@H]3O[C@H]23)[C@@H]1C(=O)OC
- Activity [1]: Non-toxic
- Activity [2]: Non-toxic
- EC50 [3]: 100 µg/mL (≈ 442 µM)
- Activity [4]: inactive

SMILES: COC(=O)C1=C(C(=O)OC)C2(C)C=CC1O2 (stereo not given)
- Activity [1]: Toxic
- Activity [2]: Toxic
- Activity [5]: Toxic
- EC50 [3]: 3 µg/mL (≈ 13.4 µM)
- Activity [4]: inactive
- Activity [6]: Non-toxic

SMILES: COC(=O)C1=C(C(=O)OC)C2CCC1O2
- Activity [1]: Non-toxic
- Activity [2]: Non-toxic
- EC50 [3]: 22 µg/mL (≈ 104 µM)
- Activity [4]: inactive

SMILES: COC(=O)C1=C(C(=O)OC)C2C=CC1C2
- Activity [1]: Non-toxic
- Activity [2]: Non-toxic
- EC50 [3]: 100 µg/mL (≈ 480 µM)
- Activity [4]: inactive

SMILES: COC(=O)[C@@H]1[C@H]2O[C@@H]([C@H]3O[C@H]32)[C@@H]1C(=O)OC
- Activity [1]: Non-toxic
- Activity [2]: Non-toxic
- EC50 [3]: 100 µg/mL (≈ 438 µM)
- Activity [4]: inactive

SMILES: COC(=O)C1=C(C(=O)OC)[C@H]2C[C@H]1[C@@H]1O[C@@H]12
- Activity [1]: Non-toxic
- Activity [2]: Toxic
- EC50 [3]: 22 µg/mL (≈ 98.1 µM)
- Activity [4]: inactive
